Results taken from ChEMBL document CHEMBL1156201, “2-MeS-beta,gamma-CCl2-ATP is a potent agent for reducing intraocular pressure” (J Med Chem, 2010).
The source made the active and inactive calls. The calls are words filed in the database; no cut-off is given here.

Experiments:
[1] = Association constant pKa of the compound; type: physicochemical
[2] = Chemical stability assessed as enzymatic stability at 100 uM after 20 mins in presence of human NTPDase3; type: physicochemical
Method in brief: (§1)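 Crude extracts of COS-7 cells transiently transfected with the NTPDase. Extract preincubated 3 min at 37 °C in Tris-Ringer buffer, pH 7.4. Substrate added at 100 μM final; reaction stopped at 20 min with malachite green. Released Pi read at 630 nm. Activity of untransfected-cell extract subtracted.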

[3] = Chemical stability assessed as enzymatic stability at 100 uM after 20 mins in presence of human NPP1; type: physicochemical
Method in brief: (§2)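 Human NPP1 or NPP3 extract was preincubated 3 min at 37 °C in 1 mM CaCl2, 140 mM NaCl, 5 mM KCl, 50 mM Tris pH 8.5. Nucleotide was added at 100 μM final. After 20 min the reaction was quenched into ice-cold 1 M perchloric acid and neutralised with KOH. Degradation was read by reverse-phase HPLC (TBA/EDTA/phosphate, pH 7.0).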

[4] = Chemical stability assessed as enzymatic stability at 100 uM after 20 mins in presence of human NTPDase8; type: physicochemical; method in brief: as §1
[5] = species on record: Oryctolagus cuniculus; assay: Antihypertensive activity in New Zealand rabbit assessed as reduction in intraocular pressure at 100 uM after 8 hrs relative to control; type: functional
Method in brief: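 Male New Zealand white rabbits (2.5 ± 0.5 kg). 100 μM, 10 μL applied unilaterally to the cornea; contralateral eye got the same volume of saline (0.9% NaCl). IOP read by rebound tonometer without anesthetic, twice before dosing, then followed up to 8 h. Blinded design. Mean ± SEM of 8–10 independent experiments.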

[6] = Chemical stability assessed as enzymatic stability at 100 uM after 20 mins in presence of human NTPDase2; type: physicochemical; method in brief: as §1
[7] = tested on: Serum; assay: Half life in human serum; type: ADME, cell-free
Method in brief: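 Serum came from healthy volunteers' blood, held 12 h at 4 °C, centrifuged and stored at −80 °C. Nucleotide (4.5 μL of 40 mM stock) was incubated with 180 μL serum plus 540 μL RPMI-1640 at 37 °C for up to 24 h, sampled at 0.5–12 h intervals. Samples were heat-stopped at 80 °C, cleaned up by extraction and anion-exchange, then analysed by HPLC. Hydrolysis rate came from peak-area change over time.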

[8] = Chemical stability assessed as enzymatic stability at 100 uM after 20 mins in presence of human NTPDase1; type: physicochemical; method in brief: as §1
[9] = Chemical stability assessed as enzymatic stability at 100 uM after 20 mins in presence of human NPP3; type: physicochemical; method in brief: as §2
[10] = target: P2Y purinoceptor 1 (Meleagris gallopavo, UniProt P49652); assay: Agonist activity at turkey P2Y1 receptor expressed in human […] receptor assessed as induction of intracellular calcium mobilization; type: functional, cell-based
[11] = species on record: Oryctolagus cuniculus; assay: Antihypertensive activity in New Zealand rabbit assessed as reduction in intraocular pressure at 1 nM to 100 uM after 8 hrs relative to control; type: functional, Eye
Method in brief: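 Male New Zealand white rabbits (2.5 ± 0.5 kg). 10 μL of 1 nM–100 μM solution instilled unilaterally on the cornea; contralateral eye got saline (0.9% NaCl, vehicle). IOP read by rebound tonometer without anesthetic, twice before dosing. Maximal response at each dose was plotted against concentration and fitted for pD2; EC50 taken as antilog of −pD2. One dose per animal per day, washout ≥2 days. Experimenter blinded.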

[12] = Chemical stability assessed as half life of hydrolysis at pH 1.4; type: physicochemical; details: buffer
Method in brief: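 Analogue (1.5 mg) in 0.2 M HCl/KCl buffer (0.8 mL), adjusted to pH 1.4, held at 37 °C for 1–31 days. Sampled at 1–24 h intervals and analysed by reverse-phase HPLC. Half-life derived from peak integration over time.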

Chain of P2Y purinoceptor 1 (P49652 whole entry): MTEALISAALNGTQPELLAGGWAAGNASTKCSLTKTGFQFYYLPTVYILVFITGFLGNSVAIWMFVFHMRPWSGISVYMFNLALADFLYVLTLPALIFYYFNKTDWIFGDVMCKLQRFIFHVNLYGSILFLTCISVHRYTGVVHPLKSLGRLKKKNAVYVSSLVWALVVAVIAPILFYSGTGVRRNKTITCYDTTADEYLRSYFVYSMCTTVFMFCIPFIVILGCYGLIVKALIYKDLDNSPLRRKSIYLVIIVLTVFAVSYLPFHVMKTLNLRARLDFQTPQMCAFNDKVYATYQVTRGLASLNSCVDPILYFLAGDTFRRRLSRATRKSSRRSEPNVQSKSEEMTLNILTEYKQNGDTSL

SMILES | pKa [1] | Activity [3] | Activity [4] | Activity ([5]; Eye) | Activity [6] | Activity [8] | Activity [9] | EC50 ([10]; read-out: EC50) | also measured
CSc1nc(N)c2ncn([C@@H]3O[C@H](COP(=O)(O)OP(=O)(O)C(F)(F)P(=O)(O)O)[C@@H](O)[C@H]3O)c2n1 | 7 | 6.2% | 5.2% | inactive | 1.1% | 2.6% | 0.5% | 760 nM | Activity [2]: 2.6%; t1/2 [7]: 12.4 h
CSc1nc(N)c2ncn([C@@H]3O[C@H](COP(=O)(O)OP(=O)(O)C(Cl)(Cl)P(=O)(O)O)[C@@H](O)[C@H]3O)c2n1 | 7 | 5.8% |  |  | 0.5% | 0.5% | 1.9% | 9540 nM | Activity [5]: 32%
CSc1nc(N)c2ncn([C@@H]3O[C@H](COP(=O)(O)C(Cl)(Cl)P(=O)(O)O)[C@@H](O)[C@H]3O)c2n1 | 7 | 3.3% |  | Active | 1.7% |  | 1.8% | 3100 nM | pD2 [11]: 4.5
CSc1nc(N)c2ncn([C@@H]3O[C@H](COP(=O)(O)C(F)(F)P(=O)(O)O)[C@@H](O)[C@H]3O)c2n1 | 7 | 3.9% | 0.1% | Active | 2.4% | 1.3% |  | 980 nM | pD2 [11]: 5.1
BP(=O)(OC[C@H]1O[C@@H](n2cnc3c(N)ncnc32)[C@H](O)[C@@H]1O)OP(=O)(O)CP(=O)(O)O (stereo not given in full) | 8.4 |  |  |  |  |  |  |  | half-life [12]: 19 h
BP(=O)(OC[C@H]1O[C@@H](n2cnc3c(N)nc(SC)nc32)[C@H](O)[C@@H]1O)OP(=O)(O)CP(=O)(O)O (stereo not given in full) | 8.4 |  |  |  |  |  |  |  | half-life [12]: 14.5 h
CSc1nc(N)c2ncn([C@@H]3O[C@H](COP(=O)(O)OP(=O)(O)CP(=O)(O)O)[C@@H](O)[C@H]3O)c2n1 |  |  |  |  |  |  |  |  | t1/2 [12]: 65 h; Activity [5]: 32%; pD2 [11]: 4.5
BP(=O)(OC[C@H]1O[C@@H](n2cnc3c(N)nc(SC)nc32)[C@H](O)[C@@H]1O)OP(=O)(O)C(F)(F)P(=O)(O)O (stereo in doubt; 10A) | 7 | 4% | 1.7% |  | 1.8% | 1% | 10% |  | Activity [2]: 4.4%; EC50 [10]: Not Active
BP(=O)(OC[C@H]1O[C@@H](n2cnc3c(N)nc(SC)nc32)[C@H](O)[C@@H]1O)OP(=O)(O)C(F)(F)P(=O)(O)O (stereo in doubt; 10B) |  | 3.4% |  |  | 0.9% | 0.4% | 3.2% | 2130 nM | 
BP(=O)(OC[C@H]1O[C@@H](n2cnc3c(N)ncnc32)[C@H](O)[C@@H]1O)OP(=O)(O)C(Cl)(Cl)P(=O)(O)O (stereo in doubt; 11A) [listing 1 of 2 here] | 7 | 5.3% | 4.4% |  | 1.3% | 5.5% |  |  | Activity [2]: 2.6%; EC50 [10]: Not Active
BP(=O)(OC[C@H]1O[C@@H](n2cnc3c(N)ncnc32)[C@H](O)[C@@H]1O)OP(=O)(O)C(Cl)(Cl)P(=O)(O)O (stereo in doubt; 11A) [listing 2 of 2 here] |  |  |  | inactive |  |  |  |  | 
BP(=O)(OC[C@H]1O[C@@H](n2cnc3c(N)ncnc32)[C@H](O)[C@@H]1O)OP(=O)(O)C(Cl)(Cl)P(=O)(O)O (stereo in doubt; 11B) [listing 1 of 2 here] |  | 3.3% | 4% |  | 1.4% | 3.2% |  |  | Activity [2]: 3.1%; EC50 [10]: Not Active
BP(=O)(OC[C@H]1O[C@@H](n2cnc3c(N)ncnc32)[C@H](O)[C@@H]1O)OP(=O)(O)C(Cl)(Cl)P(=O)(O)O (stereo in doubt; 11B) [listing 2 of 2 here] |  |  |  | Active |  |  |  |  | 
BP(=O)(OC[C@H]1O[C@@H](n2cnc3c(N)nc(SC)nc32)[C@H](O)[C@@H]1O)OP(=O)(O)C(Cl)(Cl)P(=O)(O)O (stereo in doubt; 12A) [listing 1 of 2 here] | 7 | 0.7% |  |  | 1.5% | 0.7% | 5% | 570 nM | Activity [2]: 0.3%
BP(=O)(OC[C@H]1O[C@@H](n2cnc3c(N)nc(SC)nc32)[C@H](O)[C@@H]1O)OP(=O)(O)C(Cl)(Cl)P(=O)(O)O (stereo in doubt; 12A) [listing 2 of 2 here] |  |  |  | Active |  |  |  |  | 
BP(=O)(OC[C@H]1O[C@@H](n2cnc3c(N)nc(SC)nc32)[C@H](O)[C@@H]1O)OP(=O)(O)C(Cl)(Cl)P(=O)(O)O (stereo in doubt; 12B) [listing 1 of 2 here] |  | 4% | 1.8% |  |  |  |  | 1200 nM | 
BP(=O)(OC[C@H]1O[C@@H](n2cnc3c(N)nc(SC)nc32)[C@H](O)[C@@H]1O)OP(=O)(O)C(Cl)(Cl)P(=O)(O)O (stereo in doubt; 12B) [listing 2 of 2 here] |  |  |  | Active |  |  |  |  | 
Nc1ncnc2c1ncn2[C@@H]1O[C@H](COP(=O)(O)OP(=O)(O)OP(=O)(O)O)[C@@H](O)[C@H]1O [ADENOSINE TRIPHOSPHATE] |  |  |  |  |  |  |  |  | t1/2 [7]: 4.9 h
